Compound activity (PubChem)
NadD block: inhibitors of S. aureus NadD, primary screen, biochemical, colorimetric, uHTS. Nicotinate-nucleotide adenylyltransferase NadD (Staphylococcus aureus N315). purified NadD enzyme, colorimetric absorbance read-out. inhibition, % at 20 µM. actives 0.78% (n = 360,000). AID 602399, 2012; in the data active means inhibition above about 26%
rCAG RNA binder: binders of r(CAG) RNA repeats, primary screen, biochemical, fluorescence; actives 1.3% (n = 370,000); inhibition, % at 3 µM; AID 651821, 2012; r(CAG) RNA repeat, TO-PRO-1 dye displacement fluorescence;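 active means inhibition above the plate cutoff, the mean of all test compounds on that plate plus 3 SD, cut at about 35% in these data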;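 further: higher means more dye released from RNA so lower well fluorescence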
HCV core dimer: inhibitors of HCV core protein dimerization, primary screen, biochemical, TR-FRET, high-throughput | TR-FRET GST/Flag-core106 dimerization, 1536-well | inhibition, % at 5 µM | actives 0.33% (n = 300,000);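 active means inhibition above the mean of all tested compounds plus 3 SD, set per screening campaign, cut at about 45% in these data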
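Material: GST/Flag-tagged HCV core106 proteins. Incubation: 4 h, 22.5 °C incubation. Read-out basis: inhibition (%) from 671 over 617 nm ratio. Measured by: TR-FRET, excitation 340 nm, emission 617 and 671 nm.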
ABHD5-PLIN5 inh: ABHD5-PLIN5 interaction inhibitors, primary screen, cell lysate, split luciferase complementation, luminescence. Perilipin-5 (Homo sapiens) + 1-acylglycerol-3-phosphate O-acyltransferase ABHD5 (Homo …. Split G. princeps luciferase complementation, 4 h. inhibition, % at 4 µM. actives 0.78% (n = 360,000). AID 602281, 2012;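 active means inhibition above the mean inhibition across every tested compound plus 3 SD, cut at about 22% in these data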
Target sequence (Q00G26 whole entry, looked up): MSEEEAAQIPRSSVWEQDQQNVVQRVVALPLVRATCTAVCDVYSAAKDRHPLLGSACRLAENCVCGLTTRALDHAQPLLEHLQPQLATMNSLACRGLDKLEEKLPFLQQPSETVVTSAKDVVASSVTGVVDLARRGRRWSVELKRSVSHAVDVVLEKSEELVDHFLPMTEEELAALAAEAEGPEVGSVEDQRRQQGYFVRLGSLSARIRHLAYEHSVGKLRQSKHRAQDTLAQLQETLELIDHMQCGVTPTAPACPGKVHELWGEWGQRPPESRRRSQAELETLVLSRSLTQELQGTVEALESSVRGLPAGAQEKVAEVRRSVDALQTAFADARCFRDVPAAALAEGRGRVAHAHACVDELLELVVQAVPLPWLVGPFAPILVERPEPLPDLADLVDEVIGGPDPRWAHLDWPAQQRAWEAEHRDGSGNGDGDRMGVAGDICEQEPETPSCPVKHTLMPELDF
Target sequence (Q8WTS1 whole entry, looked up): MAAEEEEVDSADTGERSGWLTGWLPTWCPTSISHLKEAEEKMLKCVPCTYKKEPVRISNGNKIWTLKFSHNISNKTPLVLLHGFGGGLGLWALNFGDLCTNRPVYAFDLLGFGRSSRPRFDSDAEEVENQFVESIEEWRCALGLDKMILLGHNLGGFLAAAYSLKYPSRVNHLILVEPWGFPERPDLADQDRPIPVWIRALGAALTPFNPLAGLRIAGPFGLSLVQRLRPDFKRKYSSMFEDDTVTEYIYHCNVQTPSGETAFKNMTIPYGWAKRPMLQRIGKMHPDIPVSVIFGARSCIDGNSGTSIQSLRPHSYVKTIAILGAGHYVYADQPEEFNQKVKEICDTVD
NadD conf: inhibitors of S. aureus NadD, confirmation, biochemical, colorimetric, single concentration. inhibition, % at 20 µM. actives 13% (n = 2,000). shares compounds with NadD block. purified S. aureus NadD, colorimetric enzyme assay; in the data active means inhibition mostly above about 42%, no sharp cut-off; inactive means mostly below about 42%
Of the large screens only hits and unclear results are named; the others gave an inactive call (follow-up assays come after a bar, where shown). The list is not random: actives were taken first. Their share in the collection is about 2.6%.

O=C1CCCC[C@@H](O)[C@H](O)C[C@H](c2ccccc2)O1	none (no result: HCV core dimer)
Nc1c(C(=O)Nc2nccs2)sc2nc(-c3cccs3)cc(C(F)(F)F)c12	none
C#CCOCCOCCOCCNc1nc(N2CCN(C(=O)[C@H]([C@@H](C)CC)n3cc([C@@H](N)Cc4ccc(O)cc4)nn3)CC2)nc(N2CCN(C(=O)[C@H](Cc3cc4ccccc4[nH]3)n3cc([C@@H](N)CC(C)C)nn3)CC2)n1	NadD block 48 (no result: rCAG RNA binder) | NadD conf inactive
COc1ccc(C(=O)/C=C/Nc2ccc(S(=O)(=O)Nc3cc(OC)nc(OC)n3)cc2)c(OC)c1	NadD block 31.7 | NadD conf inactive
O=C1NC[C@H](Cc2ccc(O)cc2)N(C[C@@H]2CCCN2C[C@H](Cc2ccc(O)cc2)N2C[C@H](Cc3ccccc3)N(CC3CCCCC3)C(=O)C2=O)C1=O	NadD block 32.9 (no result: HCV core dimer) | NadD conf inactive
CCn1cc(C(=O)NCC(C)C)c(=O)c2cc(F)c(N3CCN(C(=O)c4ccco4)CC3)cc21	none
COc1ccc(-c2cc(C(=O)N(C)CC(=O)Nc3cccc(F)c3)c3ccccc3n2)cc1OC	none (no result: HCV core dimer)
CCN1CCN(Cc2ccc(NC(=O)c3ccc(C)c(NC(=O)c4cc(-c5ccc(Br)cc5)n[nH]4)c3)cc2C(F)(F)F)CC1	NadD block 32 | NadD conf inactive
Cc1cccc2sc(NC(=O)C3CCCO3)nc12 (centres undefined)	none
Cc1ccc(Cc2cnc(NC(=O)c3ccco3)s2)cc1	none
CCOC(=O)c1c2ccc(OCC(=O)N/N=C/c3ccc(C)cc3)cc2n2ccccc12	NadD block 37.3 | NadD conf inactive
Cc1ccc2sc(NNC(=O)c3cc(-c4cccs4)nc4ccccc34)nc2c1C	none (no result: NadD block, ABHD5-PLIN5 inh)
COC(=O)[C@]12CCCCC=C1N(Cc1ccc3c(c1)OCO3)C(=O)[C@H](CC(=O)N1CCCCC1)C2	none (no result: NadD block, HCV core dimer)
O=C1C=C(O)c2cccc(O)c2C1=O	none
COc1ccc(CNS(=O)(=O)c2ccccc2Br)c(OC)c1	none (no result: NadD block, HCV core dimer, ABHD5-PLIN5 inh)
C=CCn1c(=NC(=O)c2cc(-c3cccs3)nc3ccccc23)sc2cc(S(N)(=O)=O)ccc21	NadD block 50.8 | NadD conf 59.1
O=C1NC[C@H](Cc2ccc(O)cc2)N(C[C@@H]2CCCN2C[C@H](Cc2ccccc2)N2C[C@H](Cc3ccc(O)cc3)N(CC3CCCCC3)C(=O)C2=O)C1=O	NadD block 40.7 (no result: HCV core dimer) | NadD conf inactive
CCCCC1(C)OC(=O)C(=Cc2ccc(-c3ccc(Cl)c(C(=O)O)c3)o2)C(=O)O1 (centres undefined)	none
COCCn1c(=NC(=O)c2sc3ccccc3c2Cl)sc2cc(S(N)(=O)=O)ccc21	NadD block 29.3 | NadD conf inactive
CCOC(=O)C1=C(CSc2nc(-c3ccccc3)ccc2C#N)OC(N)=C(C#N)C1c1cccnc1 (centres undefined)	NadD block 40.4 | NadD conf inactive
COCCn1c(=NC(=O)c2ccc(S(=O)(=O)N3CCOCC3)cc2)sc2cc(S(N)(=O)=O)ccc21	none
CC(C)C[C@H]1CN([C@@H](Cc2ccc(O)cc2)CN2CCC[C@@H]2CN2C(=S)NC[C@@H]2Cc2ccccc2)C(=S)N1CC1CCCCCC1	none (no result: HCV core dimer)
O=[N+]([O-])c1ccccc1/C=C/C=N/Nc1ccc(S(=O)(=O)Nc2ccc(Cl)cc2)cc1[N+](=O)[O-]	NadD block 26.0 | NadD conf inactive
Cc1cc2cc(CNC(=S)NCc3ccccc3)ccc2n1C	NadD block 52.5 | NadD conf inactive
O=C(Cc1cn2ccsc2n1)Nc1nc2c(s1)CN(Cc1ccccc1)CC2	NadD block 35 | NadD conf inactive
CCCN(CCC)Cc1cc(=O)oc2ccccc12	none (no result: NadD block, HCV core dimer, ABHD5-PLIN5 inh)
CCOC(=O)c1sc(NC(=O)c2cc(-c3ccccc3C)nc3ccccc23)c(C#N)c1C	NadD block 47.7 | NadD conf inactive
COc1ccc(-c2csc(NC(=S)NC(=O)c3cccs3)n2)cc1Br	NadD block 25 | NadD conf inactive
O=C(/C=C/c1cccc([N+](=O)[O-])c1)NC(=S)Nc1cccc(NC(=O)c2ccccc2Cl)c1	NadD block 29 | NadD conf inactive
Cc1nc(N2CCN(c3ccccn3)CC2)c2c(C)c(C(=O)Nc3ccc(Br)cc3C)sc2n1	NadD block 30 | NadD conf inactive
COC(=O)[C@@]12C[C@@H](CC(=O)N3CCOCC3)C(=O)N(CCc3ccc(OC)c(OC)c3)C1=CCC(C)(C)C2	none (no result: NadD block, HCV core dimer)
O=C(CSc1nc2nc3c(cc2c(=O)n1-c1ccccc1)CCCC3)Nc1cccc2ccccc12	NadD block 41 | NadD conf inactive
C=C(CN(C)C)C(=O)c1cc(C)ccc1C	NadD block 32, ABHD5-PLIN5 inh 67 (no result: HCV core dimer) | NadD conf inactive
Cc1cc(Br)cn2c(Cc3cccc(Cl)c3)c(C3CCCCC3)nc12	none (no result: NadD block, HCV core dimer, ABHD5-PLIN5 inh)
O=C(CSc1nnc2scc(-c3ccccc3)n12)Nc1nsc(-c2ccc(Cl)cc2)n1	NadD block 41 | NadD conf inactive
O=C(/C=C/c1ccc(F)cc1)NC(=S)NNC(=O)[C@H]1C[C@@H]1c1ccccc1	NadD block 39.6 | NadD conf inactive
O=C(O)CSc1nc2sc3c(c2c(=O)n1-c1ccccc1)CCC3	none
O=C(NCC(F)(F)F)c1ccc(S(=O)(=O)Nc2ccccc2N2CCCC2)cc1	NadD block 40 (no result: HCV core dimer) | NadD conf inactive
CCC(C)N(c1nc(C)nc2c1nnn2Cc1ccccc1)C(C)CC (centres undefined)	none (no result: NadD block, HCV core dimer, ABHD5-PLIN5 inh)
Cc1cc(=O)n2[nH]c(-c3ccsc3-n3c(C)ccc3C)cc2n1	NadD block 31 | NadD conf inactive
Nc1c(C(=O)c2ccccc2)sc2snc(SCC(=O)c3ccccc3)c12	NadD block 36.9 | NadD conf inactive
O=C(O)C1CC(c2ccccc2)=Nc2ccccc2S1 (centres undefined)	none
Cc1c(CN2CCN(c3ncc(Cc4ccccc4)cn3)CC2)c(=O)n(-c2ccccc2)n1C	none (no result: NadD block, HCV core dimer, ABHD5-PLIN5 inh)
C[C@H]1[C@@H](c2ccccc2)Oc2ccc(Cl)cc2S(=O)(=O)N1Cc1ccc(Cl)cc1	none (no result: NadD block, HCV core dimer, ABHD5-PLIN5 inh)
Cc1cccn2c(=O)c(/C=C(\C#N)S(=O)(=O)c3ccccc3)c(N3CCN(c4ccccc4)CC3)nc12	NadD block 43 | NadD conf inactive
O=C1/C(=C/c2ccc(O)c([N+](=O)[O-])c2)SC(=S)N1Cc1ccccc1	none
CN(CCO)C(=O)c1nc[nH]c1C(=O)N1CCN(c2ccccc2)CC1	none (no result: NadD block, HCV core dimer, ABHD5-PLIN5 inh)
O=[N+]([O-])c1cc(S(=O)(=O)Nc2cccc(Cl)c2)ccc1N/N=C/c1ccc(N2CCOCC2)cc1	NadD block 28.2 | NadD conf inactive
CC(C)C[C@H]1CNC(=S)N1CC1CCCN1C[C@H](Cc1ccccc1)N1C[C@H](Cc2ccc(O)cc2)N(CC2CCCCCC2)C1=S (some centres undefined)	NadD block 32 (no result: HCV core dimer) | NadD conf inactive
N#CCC(=O)N/N=C/c1cc(Br)ccc1OCc1cccc2ccccc12	NadD block 26 | NadD conf inactive
N#Cc1ccc(NC(=O)CSc2nc3[nH]c(=O)cc(O)c3s2)cc1	none (no result: HCV core dimer)
CCC(=O)N(C)C[C@@H]1[C@H](c2ccc(C3=CCCCC3)cc2)[C@H](CO)N1C(=O)CC	none (no result: NadD block, HCV core dimer, ABHD5-PLIN5 inh)
COc1ccccc1-c1csc(NC(=O)c2cc(-c3cccs3)nc3ccccc23)n1	none
